Laboratory results taken from ChEMBL document CHEMBL4354796 (J Med Chem, 2019).
Calls of active or inactive are those of the source.

What was measured:
[1] = biological target: Estrogen receptor (Homo sapiens, UniProt P03372); assay: Inhibition of human Gal4-fused ER alpha expressed in 293FT cells after 24 hrs by luciferase reporter gene assay; assay type: cell-based
[2] = Volume of distribution at steady state in Sprague-Dawley rat at 2.5 mg/kg, iv after 24 hrs by LC-MS/MS analysis; assay type: ADME, organism-based; details: in vivo, read-out: Vdss
Method in brief: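 Sprague-Dawley rats given the formulated compound intravenously at a final 2.5 mg/kg. Blood sampled at several time points over 24 h and analysed for drug concentration by LC-MS/MS.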

[3] = biological target: Mitogen-activated protein kinase kinase kinase 20 (Homo sapiens, UniProt Q9NYL2); assay: Inhibition of ZAK (unknown origin)
[4] = organism: Homo sapiens; assay: Selectivity ratio of IC50 for inhibition of PDE7A1 catalytic domain (130 to 482 residues) (unknown origin) expressed in Escherichia coli BL21 cells to IC50 for inhibition of human PDE10A2 catalytic domain 446 to 789 residues expressed in Escherichia coli BL21 cells
[5] = biological target: Fibroblast growth factor receptor 1 (Homo sapiens, UniProt P11362); assay: Inhibition of FGFR1 (unknown origin)
Sequence of Fibroblast growth factor receptor 1 (P11362 whole entry): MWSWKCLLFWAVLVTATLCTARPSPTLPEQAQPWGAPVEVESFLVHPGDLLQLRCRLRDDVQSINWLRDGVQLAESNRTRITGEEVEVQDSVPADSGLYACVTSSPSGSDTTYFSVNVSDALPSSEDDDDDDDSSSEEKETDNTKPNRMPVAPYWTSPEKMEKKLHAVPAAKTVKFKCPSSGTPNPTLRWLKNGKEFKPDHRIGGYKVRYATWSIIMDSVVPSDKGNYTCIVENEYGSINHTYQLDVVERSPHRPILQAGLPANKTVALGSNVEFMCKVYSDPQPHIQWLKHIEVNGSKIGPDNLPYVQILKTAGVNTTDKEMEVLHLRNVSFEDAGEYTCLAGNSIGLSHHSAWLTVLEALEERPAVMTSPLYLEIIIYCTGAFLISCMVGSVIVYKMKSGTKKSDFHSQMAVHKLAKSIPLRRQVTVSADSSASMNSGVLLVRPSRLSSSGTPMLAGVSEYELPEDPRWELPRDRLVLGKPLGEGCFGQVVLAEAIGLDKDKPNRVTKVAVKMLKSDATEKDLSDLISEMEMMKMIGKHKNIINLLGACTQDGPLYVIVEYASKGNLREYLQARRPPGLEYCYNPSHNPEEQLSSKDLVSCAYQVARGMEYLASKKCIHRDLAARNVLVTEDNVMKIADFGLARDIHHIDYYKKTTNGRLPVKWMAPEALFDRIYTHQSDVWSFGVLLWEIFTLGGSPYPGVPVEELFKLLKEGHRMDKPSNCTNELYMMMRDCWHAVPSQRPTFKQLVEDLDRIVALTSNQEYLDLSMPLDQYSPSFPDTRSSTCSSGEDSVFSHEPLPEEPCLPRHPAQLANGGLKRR

[6] = biological target: Epidermal growth factor receptor (Homo sapiens, UniProt P00533); assay: Inhibition of EGFR (unknown origin)
[7] = biological target: Fibroblast growth factor receptor 2 (Homo sapiens, UniProt P21802); assay: Inhibition of FGFR2 (unknown origin)
[8] = biological target: High affinity cAMP-specific and IBMX-insensitive 3',5'-cyclic phosphodiesterase 8A (Homo sapiens, UniProt O60658); assay: Inhibition of PDE8A1 catalytic domain (480 to 820 residues) (unknown origin) expressed in Escherichia coli BL21 cells
[9] = biological target: Aurora kinase A (Homo sapiens, UniProt O14965); assay: Inhibition of Aurora A (unknown origin)
Sequence of Aurora kinase A (O14965 whole entry, the tested form may be a part): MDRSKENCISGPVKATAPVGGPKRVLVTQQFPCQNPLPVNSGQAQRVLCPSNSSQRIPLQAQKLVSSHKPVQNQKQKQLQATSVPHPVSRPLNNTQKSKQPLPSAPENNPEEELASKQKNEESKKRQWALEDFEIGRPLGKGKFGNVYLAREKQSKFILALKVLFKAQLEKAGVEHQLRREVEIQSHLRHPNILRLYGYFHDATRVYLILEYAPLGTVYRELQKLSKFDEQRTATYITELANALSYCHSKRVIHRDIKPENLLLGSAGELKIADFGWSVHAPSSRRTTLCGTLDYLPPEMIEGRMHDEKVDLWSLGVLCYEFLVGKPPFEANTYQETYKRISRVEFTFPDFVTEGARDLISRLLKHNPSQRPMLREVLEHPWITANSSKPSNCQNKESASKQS

[10] = organism: Homo sapiens; assay: Selectivity ratio of IC50 for inhibition of PDE8A1 catalytic domain (480 to 820 residues) (unknown origin) expressed in Escherichia coli BL21 cells to IC50 for inhibition of human PDE10A2 catalytic domain 446 to 789 residues expressed in Escherichia coli BL21 cells
[11] = AUC(0 to infinity) in Sprague-Dawley rat at 2.5 mg/kg, iv after 24 hrs by LC-MS/MS analysis; assay type: ADME, organism-based; parameters: dose 2.5 mg/kg, time infinity, route intravenous; details: in vivo
Method in brief: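 Single intravenous dose of 2.5 mg/kg of the formulated compound to SD rats. Blood was sampled at several time points over 24 h. Blood drug concentration was quantified by LC-MS/MS, and the PK parameters were derived from that profile.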

[12] = organism: Homo sapiens; assay: Selectivity ratio of IC50 for inhibition of PDE2A catalytic domain (580 to 919 residues) (unknown origin) expressed in Escherichia coli BL21 cells to IC50 for inhibition of human PDE10A2 catalytic domain 446 to 789 residues expressed in Escherichia coli BL21 cells
[13] = biological target: Bromodomain-containing protein 4 (Homo sapiens, UniProt O60885); assay: Inhibition of BRD4 (unknown origin)
[14] = organism: Homo sapiens; assay: Selectivity ratio of IC50 for inhibition of PDE3A catalytic domain (679 to 1087 residues) (unknown origin) expressed in Escherichia coli BL21 cells to IC50 for inhibition of human PDE10A2 catalytic domain 446 to 789 residues expressed in Escherichia coli BL21 cells
[15] = biological target: Cone cGMP-specific 3',5'-cyclic phosphodiesterase subunit alpha' (Homo sapiens, UniProt P51160); assay: Inhibition of PDE6C (1 to 858 residues) (unknown origin)
[16] = biological target: Estrogen receptor beta (Homo sapiens, UniProt Q92731); assay: Inhibition of ER beta ((unknown origin))
Sequence of Estrogen receptor beta (Q92731 whole entry, the tested form may be a part): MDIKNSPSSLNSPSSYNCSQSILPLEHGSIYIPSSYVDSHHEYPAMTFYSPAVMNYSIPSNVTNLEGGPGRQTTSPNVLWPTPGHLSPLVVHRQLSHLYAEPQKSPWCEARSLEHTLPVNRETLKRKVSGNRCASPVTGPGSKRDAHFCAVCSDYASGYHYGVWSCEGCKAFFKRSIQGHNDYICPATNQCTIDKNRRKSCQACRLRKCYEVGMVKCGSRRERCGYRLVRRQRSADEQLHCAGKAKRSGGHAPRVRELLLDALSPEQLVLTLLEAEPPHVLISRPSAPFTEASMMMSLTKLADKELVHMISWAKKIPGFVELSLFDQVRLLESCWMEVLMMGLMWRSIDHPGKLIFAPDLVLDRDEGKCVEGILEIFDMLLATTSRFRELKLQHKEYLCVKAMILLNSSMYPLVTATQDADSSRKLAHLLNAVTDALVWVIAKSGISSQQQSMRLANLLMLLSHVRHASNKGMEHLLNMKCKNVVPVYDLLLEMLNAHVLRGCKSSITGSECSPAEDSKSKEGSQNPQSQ

[17] = organism: Homo sapiens; assay: Selectivity ratio of IC50 for inhibition of PDE9A2 catalytic domain (181 to 506 residues) (unknown origin) expressed in Escherichia coli BL21 cells to IC50 for inhibition of human PDE10A2 catalytic domain 446 to 789 residues expressed in Escherichia coli BL21 cells
[18] = biological target: cGMP-dependent 3',5'-cyclic phosphodiesterase (Homo sapiens, UniProt O00408); assay: Inhibition of PDE2A catalytic domain (580 to 919 residues) (unknown origin) expressed in Escherichia coli BL21 cells
[19] = biological target: Cholinesterase (Equus caballus, UniProt P81908); assay: Inhibition of equine serum BuChE using BTC as substrate after 15 mins by Ellman's method
[20] = biological target: Tyrosine-protein kinase ABL1 (Homo sapiens, UniProt P00519); assay: Inhibition of recombinant full-length human His-tagged ABL1 expressed in baculovirus expression system using Tyr2 peptide as substrate after 2 hrs by FRET-based Z-LYTE assay
[21] = biological target: Prostaglandin G/H synthase 2 (Homo sapiens, UniProt P35354); assay: Inhibition of COX2 (unknown origin)
[22] = organism: Homo sapiens; assay: Selectivity ratio of IC50 for inhibition of human PDE4D2 catalytic domain (86 to 413 residues) expressed in Escherichia coli BL21 cells to IC50 for inhibition of human PDE10A2 catalytic domain 446 to 789 residues expressed in Escherichia coli BL21 cells
[23] = organism: Homo sapiens; assay: Selectivity ratio of IC50 for inhibition of human N-terminal GST-tagged PDE1C catalytic domain (2 to 634 residues) expressed in baculovirus infected Sf9 cells to IC50 for inhibition of human PDE10A2 catalytic domain 446 to 789 residues expressed in Escherichia coli BL21 cells
[24] = biological target: Protein deacetylase HDAC6 (Homo sapiens, UniProt Q9UBN7); assay: Inhibition of recombinant human full length HDAC6 expressed in Sf9 insect cells using acetylated peptide as susbtrate after 60 mins by fluorescence based assay
Sequence of Protein deacetylase HDAC6 (Q9UBN7 whole entry): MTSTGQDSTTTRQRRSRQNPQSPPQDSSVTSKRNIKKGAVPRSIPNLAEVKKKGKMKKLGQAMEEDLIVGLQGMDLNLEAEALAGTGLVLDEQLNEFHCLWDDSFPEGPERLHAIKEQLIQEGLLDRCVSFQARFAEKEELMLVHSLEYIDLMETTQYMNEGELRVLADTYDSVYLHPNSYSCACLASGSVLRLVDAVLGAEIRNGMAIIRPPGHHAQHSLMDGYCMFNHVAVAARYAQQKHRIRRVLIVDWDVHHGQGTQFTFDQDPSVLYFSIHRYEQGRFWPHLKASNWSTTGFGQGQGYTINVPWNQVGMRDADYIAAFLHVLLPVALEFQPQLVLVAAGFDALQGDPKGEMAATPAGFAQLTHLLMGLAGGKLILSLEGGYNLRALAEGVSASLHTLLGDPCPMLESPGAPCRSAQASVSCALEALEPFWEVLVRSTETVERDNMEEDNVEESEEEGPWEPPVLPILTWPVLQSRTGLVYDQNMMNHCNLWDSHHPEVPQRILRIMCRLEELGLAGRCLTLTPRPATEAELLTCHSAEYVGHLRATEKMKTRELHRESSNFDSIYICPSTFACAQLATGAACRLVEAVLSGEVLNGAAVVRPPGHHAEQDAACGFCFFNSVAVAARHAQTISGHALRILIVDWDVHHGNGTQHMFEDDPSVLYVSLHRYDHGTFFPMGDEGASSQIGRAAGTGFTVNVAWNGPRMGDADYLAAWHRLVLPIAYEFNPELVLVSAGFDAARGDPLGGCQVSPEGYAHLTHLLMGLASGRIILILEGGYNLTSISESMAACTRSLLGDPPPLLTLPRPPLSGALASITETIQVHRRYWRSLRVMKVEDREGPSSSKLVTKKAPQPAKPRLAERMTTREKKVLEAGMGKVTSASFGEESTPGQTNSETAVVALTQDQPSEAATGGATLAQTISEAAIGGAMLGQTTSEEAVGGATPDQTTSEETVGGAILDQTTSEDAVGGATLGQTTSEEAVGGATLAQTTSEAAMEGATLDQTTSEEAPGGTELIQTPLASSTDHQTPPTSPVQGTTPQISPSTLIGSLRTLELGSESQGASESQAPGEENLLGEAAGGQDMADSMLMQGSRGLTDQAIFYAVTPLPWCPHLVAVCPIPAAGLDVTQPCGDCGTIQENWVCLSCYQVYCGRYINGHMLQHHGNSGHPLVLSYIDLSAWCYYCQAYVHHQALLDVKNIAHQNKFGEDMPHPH

[25] = biological target: Fibroblast growth factor receptor 4 (Homo sapiens, UniProt P22455); assay: Inhibition of FGFR4 (unknown origin)
Sequence of Fibroblast growth factor receptor 4 (P22455 whole entry, the tested form may be a part): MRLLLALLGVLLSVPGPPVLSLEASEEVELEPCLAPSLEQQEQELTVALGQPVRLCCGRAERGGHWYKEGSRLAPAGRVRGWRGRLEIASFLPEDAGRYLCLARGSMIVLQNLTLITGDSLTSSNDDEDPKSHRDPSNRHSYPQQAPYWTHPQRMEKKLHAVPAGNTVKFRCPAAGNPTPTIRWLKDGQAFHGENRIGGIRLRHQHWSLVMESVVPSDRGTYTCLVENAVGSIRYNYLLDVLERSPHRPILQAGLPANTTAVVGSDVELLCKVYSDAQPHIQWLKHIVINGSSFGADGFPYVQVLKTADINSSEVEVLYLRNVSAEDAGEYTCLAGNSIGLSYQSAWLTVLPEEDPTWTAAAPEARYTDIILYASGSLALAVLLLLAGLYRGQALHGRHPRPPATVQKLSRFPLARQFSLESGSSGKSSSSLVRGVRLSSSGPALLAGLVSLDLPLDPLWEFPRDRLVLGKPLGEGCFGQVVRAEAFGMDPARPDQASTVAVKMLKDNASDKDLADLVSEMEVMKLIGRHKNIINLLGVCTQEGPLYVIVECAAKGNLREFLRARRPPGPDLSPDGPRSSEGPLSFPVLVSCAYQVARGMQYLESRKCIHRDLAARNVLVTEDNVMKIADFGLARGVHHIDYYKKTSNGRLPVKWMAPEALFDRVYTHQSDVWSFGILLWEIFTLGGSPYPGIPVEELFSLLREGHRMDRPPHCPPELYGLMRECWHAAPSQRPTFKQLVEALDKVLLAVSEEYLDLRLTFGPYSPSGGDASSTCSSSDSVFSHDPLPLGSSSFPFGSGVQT

[26] = biological target: cGMP-specific 3',5'-cyclic phosphodiesterase (Homo sapiens, UniProt O76074); assay: Inhibition of PDE5A1 catalytic domain (535 to 860 residues) (unknown origin) expressed in Escherichia coli BL21 cells
[27] = tested on: Rattus norvegicus; assay: Anti-hypersensitive activity in Wistar rat model of MCT-induced pulmonary arterial hypertension assessed as effect on mean pulmonary artery pressure at 2.5 mg/kg, ip administered daily for 3 weeks; assay type: functional, organism-based
[28] = tested on: Rattus norvegicus; assay: Anti-hypersensitive activity in Wistar rat model of MCT-induced pulmonary arterial hypertension assessed as effect on wall thickness at 2.5 mg/kg, ip administered daily for 3 weeks; assay type: functional, organism-based
[29] = biological target: Serine/threonine-protein kinase PLK1 (Homo sapiens, UniProt P53350); assay: Inhibition of PLK1 (unknown origin)
Sequence of Serine/threonine-protein kinase PLK1 (P53350 whole entry): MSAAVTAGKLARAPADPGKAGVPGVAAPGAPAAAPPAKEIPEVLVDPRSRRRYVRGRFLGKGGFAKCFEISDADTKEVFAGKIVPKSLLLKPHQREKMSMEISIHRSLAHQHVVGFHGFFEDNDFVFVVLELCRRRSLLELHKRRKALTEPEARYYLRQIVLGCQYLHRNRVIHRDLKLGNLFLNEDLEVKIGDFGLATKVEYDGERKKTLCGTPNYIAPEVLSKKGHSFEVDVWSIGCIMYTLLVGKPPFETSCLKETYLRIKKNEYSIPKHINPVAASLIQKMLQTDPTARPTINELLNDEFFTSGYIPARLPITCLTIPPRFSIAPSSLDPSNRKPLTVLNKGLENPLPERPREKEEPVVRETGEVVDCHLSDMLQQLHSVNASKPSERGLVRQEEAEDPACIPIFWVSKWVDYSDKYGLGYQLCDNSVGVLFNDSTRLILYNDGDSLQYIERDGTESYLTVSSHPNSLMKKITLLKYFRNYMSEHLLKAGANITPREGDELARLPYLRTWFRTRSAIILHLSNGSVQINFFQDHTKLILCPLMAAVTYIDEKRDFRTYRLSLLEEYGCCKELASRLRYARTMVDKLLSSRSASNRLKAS

[30] = biological target: Acetylcholinesterase (Electrophorus electricus, UniProt O42275); assay: Inhibition of electric eel AChE using ATC as substrate after 15 mins by Ellman's method
Sequence of Acetylcholinesterase (O42275 whole entry): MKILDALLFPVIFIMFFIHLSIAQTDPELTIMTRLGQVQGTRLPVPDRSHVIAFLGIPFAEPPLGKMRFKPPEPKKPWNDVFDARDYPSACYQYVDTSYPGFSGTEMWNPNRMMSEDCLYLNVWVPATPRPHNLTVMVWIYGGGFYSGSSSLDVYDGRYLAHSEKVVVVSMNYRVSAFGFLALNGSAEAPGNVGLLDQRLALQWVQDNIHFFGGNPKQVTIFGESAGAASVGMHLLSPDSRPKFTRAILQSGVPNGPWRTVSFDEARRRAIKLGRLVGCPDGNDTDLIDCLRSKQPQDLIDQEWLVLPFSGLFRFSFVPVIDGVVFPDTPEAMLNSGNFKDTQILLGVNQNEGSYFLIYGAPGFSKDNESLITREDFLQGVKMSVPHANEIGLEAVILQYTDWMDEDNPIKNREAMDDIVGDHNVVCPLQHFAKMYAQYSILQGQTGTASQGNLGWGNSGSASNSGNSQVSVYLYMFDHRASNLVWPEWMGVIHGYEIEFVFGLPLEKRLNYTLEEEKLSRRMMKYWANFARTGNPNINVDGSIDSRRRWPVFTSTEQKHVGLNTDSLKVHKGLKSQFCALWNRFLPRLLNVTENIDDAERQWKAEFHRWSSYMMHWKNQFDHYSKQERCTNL

[31] = Protein binding in Sprague-Dawley rat plasma at 2.5 mg/kg , iv after 24 hrs by LC-MS/MS analysis; details: read-out: PPB (converted)

Cc1ccc2c(c1)nc(CCN1C(=O)c3cccc4cccc(c34)C1=O)n2-c1ccncc1
1100 ng·h/mL: AUC(0-inf) [11]
0.51 L/kg: Vd [2]
> 20 µM: IC50 [1] | IC50 [8] | IC50 [15] | IC50 [18] | IC50 [19] | IC50 [26] | IC50 [30]
> 10 µM: IC50 [3] | IC50 [5] | IC50 [6] | IC50 [7] | IC50 [9] | IC50 [13] | IC50 [16] | IC50 [20] | IC50 [21] | IC50 [24] | IC50 [25] | IC50 [29]
0.02: fraction unbound at 24 h [31]
> 45000: Ratio IC50 [4] | Ratio IC50 [10] | Ratio IC50 [12] | Ratio IC50 [14] | Ratio IC50 [17] | Ratio IC50 [22] | Ratio IC50 [23]
active: Activity [27] | Activity [28]
